Assays:
Rattus norvegicus [1] = test: Antihypertensive activity in spontaneously hypertensive rats (SHR) measured by percentage fall in cardiac rhythm (CR) at 25 mg/kg administered intraperitoneally at 3 h; format: functional, Heart; conditions: route intraperitoneal
Outline: (§1)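 Unanesthetized Okamoto-strain SHR, male and female, 8 weeks old, 300–350 g, systolic pressure ≥190 mmHg, heart rate 400–650 beats/min; five animals per dose. Given ip at 2.5 mL/kg, dissolved or suspended in normal saline or saline with 0.2% (carboxymethyl)cellulose and 1.0% Tween 80. Tail AP and CR recorded by mechanical transduction at set times; reported as percentage fall from control.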

Rattus norvegicus [2] = test: Antihypertensive activity in spontaneously hypertensive rats (SHR) measured by percentage fall in arterial pressure (AP) at 5 mg/kg administered intraperitoneally at 5 h; format: functional, Artery; conditions: route intraperitoneal; outline: as §1
Rattus norvegicus [3] = test: Antihypertensive activity in spontaneously hypertensive rats (SHR) measured by percentage fall in cardiac rhythm (CR) at 25 mg/kg administered intraperitoneally at 1 h; format: functional, Heart; conditions: route intraperitoneal; outline: as §1
Rattus norvegicus [4] = test: Percent fall in systolic blood pressure, directly measured on carotid (iv on the jugular vein) of spontaneously hypertensive rats at 1 mg/kg after 30 minutes; format: functional, Artery
Outline: (§2)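 Anesthetized (sodium pentobarbital, 70 mg/kg) male and female Okamoto SHR, 8 weeks old, 300–350 g. Given iv into the jugular vein in normal saline. Arterial pressure and cardiac rhythm are recorded directly from the carotid by polygraph at set times after dosing. Each is expressed as percent change from the pre-dose control value.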

Rattus norvegicus [5] = test: Antihypertensive activity in spontaneously hypertensive rats (SHR) measured by percentage fall in cardiac rhythm (CR) at 5 mg/kg administered intraperitoneally at 5 h; format: functional, Heart; conditions: route intraperitoneal
Outline: (§3)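 Conscious SHR (Okamoto strain), 8 weeks old, male and female, 300–350 g, systolic BP ≥190 mmHg, CR 400–650 beats/min. Given ip or po at 2.5 mL/kg in normal saline or saline with 0.2% (carboxymethyl)cellulose and 1.0% Tween 80. Tail AP and CR recorded by mechanical transduction at 1, 3, 5 and 24 h, five animals per dose. Effect expressed as % fall versus control.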

Rattus norvegicus [6] = test: Percent fall in systolic blood pressure, directly measured on carotid (iv on the jugular vein) of spontaneously hypertensive rats at 1 mg/kg after 5 minutes; format: functional, Artery; outline: as §2
[7] = Effect on PGI-2 release from rat aortic tissue at a final concentration of 10e -4 for an incubation time of 35 minutes; format: functional
Outline: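 Female Wistar rats (200–220 g) received heparin 200 IU/kg ip and were killed 10 min later. Aortic pieces of about 25 mm² were washed in ice-cold oxygenated Krebs–Henseleit buffer, then incubated in 1 mL buffer at 37 °C. Compound at 10^-4 M final was added 10 min before tissue transfer. PGI2 release was read as antiaggregatory activity of the incubate on ADP (2×10^-6 M)-induced human PRP aggregation and by 6-keto-PGF1α RIA. n = 4.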

Homo sapiens [8] = species: Homo sapiens; test: In vitro inhibition of platelet aggregation induced by PGH-2 (PRP incubated for 60 minutes at 37 degree C) at 10e-5 M; format: functional; conditions: 1 h
Outline: (§4)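 Human venous blood anticoagulated with 3.8% sodium citrate (1:9). PRP from centrifugation at 800 rpm for 10 min at room temperature. Count adjusted with PPP to […]. Compound in saline with 10% ethylene glycol is added to PRP and incubated at 37 °C before the agonist. Agonists: ADP 2×10^-5 M, AA 0.6 mM, PGH2 2.8 μM, adrenaline 0.6 μM. Born absorbance aggregometry; n = 5.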

Rattus norvegicus [9] = test: Antihypertensive activity in spontaneously hypertensive rats (SHR) measured by percentage fall in cardiac rhythm (CR) at 25 mg/kg administered perorally at 3 h; format: functional, Heart; conditions: route oral; outline: as §3
Rattus norvegicus [10] = test: Antihypertensive activity in spontaneously hypertensive rats (SHR) measured by percentage fall in arterial pressure (AP) at a dose of 25 mg/kg administered perorally at 1 h; format: functional, Artery; conditions: route oral
Outline: (§5)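 Oral dosing at 2.5 mL/kg to unanesthetized male and female Okamoto-strain SHR (8 weeks old, 300–350 g, systolic pressure ≥190 mmHg, heart rate 400–650 beats/min), five per dose. Vehicle was normal saline or saline with 0.2% (carboxymethyl)cellulose and 1.0% Tween 80. AP measured on the tail by mechanical transduction at set times; expressed as percentage fall from control.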

Rattus norvegicus [11] = test: Antihypertensive activity in spontaneously hypertensive rats (SHR) measured by percentage fall in arterial pressure (AP) at 25 mg/kg administered perorally at 3 h; format: functional, Artery; conditions: route oral; outline: as §5
Rattus norvegicus [12] = test: Antihypertensive activity in spontaneously hypertensive rats (SHR) measured by percentage fall in cardiac rhythm (CR) at 5 mg/kg administered intraperitoneally at 3 h; format: functional, Heart; conditions: route intraperitoneal; outline: as §3
Rattus norvegicus [13] = test: Antihypertensive activity in spontaneously hypertensive rats (SHR) measured by percentage fall in arterial pressure (AP) at 25 mg/kg administered intraperitoneally at 1 h; format: functional, Artery; conditions: route intraperitoneal; outline: as §1
Rattus norvegicus [14] = test: Percent increase in cardiac rhythm, directly measured on carotid (iv on the jugular vein) of spontaneously hypertensive rats at 1 mg/kg after 60 minutes; format: functional, Heart; outline: as §2
Homo sapiens [15] = species: Homo sapiens; test: In vitro inhibition of platelet aggregation induced by AA (PRP incubated for 60 minutes at 37 degree C) at 10e-5 M; format: functional; conditions: 1 h; outline: as §4
Rattus norvegicus [16] = test: Percent fall in systolic blood pressure, directly measured on carotid (iv on the jugular vein) of spontaneously hypertensive rats at 1 mg/kg after 180 minutes; format: functional, Artery; outline: as §2
Rattus norvegicus [17] = test: Antihypertensive activity in spontaneously hypertensive rats (SHR) measured by percentage fall in arterial pressure (AP) at 1 mg/kg administered intraperitoneally at 1 h; format: functional, Artery; conditions: route intraperitoneal; outline: as §1
Rattus norvegicus [18] = test: Percent fall in systolic blood pressure, directly measured on carotid (iv on the jugular vein) of spontaneously hypertensive rats at 1 mg/kg after 60 minutes; format: functional, Artery; outline: as §2
Rattus norvegicus [19] = test: Antihypertensive activity in spontaneously hypertensive rats (SHR) measured by percentage fall in arterial pressure (AP) at 25 mg/kg administered perorally at 5 h; format: functional, Artery; conditions: route oral; outline: as §5
Cavia porcellus [20] = test: Ex vivo inhibition of platelet aggregation induced by ADP-II at 100 mg/kg; format: functional
Outline: (§6)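 Fasted male or female guinea pigs (250–300 g, five per group) dosed orally in normal saline or saline with 0.2% (carboxymethyl)cellulose/1.0% Tween 80; controls given vehicle. Under ether, cardiac blood collected into 3.8% citrate. PRP adjusted to […] and aggregation induced by ADP (second wave) or AA, read by absorbance aggregometry. PGE2 and TXB2 measured by RIA.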

Rattus norvegicus [21] = test: Percent fall in systolic blood pressure, directly measured on carotid (iv on the jugular vein) of spontaneously hypertensive rats at 1 mg/kg after 15 minutes; format: functional, Artery; outline: as §2
Cavia porcellus [22] = test: Ex vivo inhibition of platelet aggregation induced by AA at 100 mg/kg; format: functional; outline: as §6
Rattus norvegicus [23] = test: Percent increase in cardiac rhythm, directly measured on carotid (iv on the jugular vein) of spontaneously hypertensive rats at 1 mg/kg after 15 minutes; format: functional, Heart; outline: as §2
Rattus norvegicus [24] = test: Antihypertensive activity in spontaneously hypertensive rats (SHR) measured by percentage fall in cardiac rhythm (CR) at 1 mg/kg administered intraperitoneally at 3 h; format: functional, Heart; conditions: route intraperitoneal; outline: as §1
Rattus norvegicus [25] = test: Antihypertensive activity in spontaneously hypertensive rats (SHR) measured by percentage fall in arterial pressure (AP) at 5 mg/kg administered intraperitoneally at 3 h; format: functional, Artery; conditions: route intraperitoneal; outline: as §1

COc1ccc2[nH]c3c(NN)nncc3c2c1.Cl
Decrease in CR (Rattus norvegicus [1]): 19% | Decrease in AP (Rattus norvegicus [2]): 26% | Decrease in CR (Rattus norvegicus [3]): 22% | Decrease in blood pressure (Rattus norvegicus [4]): 40% | Decrease in CR (Rattus norvegicus [5]): -6% | Decrease in blood pressure (Rattus norvegicus [6]): 30% | Inhibition [7]: 25% | inhibition at 10 µM (Homo sapiens [8]): 100% | Decrease in CR (Rattus norvegicus [9]): -14% | Decrease in AP (Rattus norvegicus [10]): 50% | Decrease in AP (Rattus norvegicus [11]): 40% | Decrease in CR (Rattus norvegicus [12]): -8% | Decrease in AP (Rattus norvegicus [13]): 58% | Increase (Rattus norvegicus [14]): 10% | inhibition at 10 µM (Homo sapiens [15]): 100% | Decrease in blood pressure (Rattus norvegicus [16]): 36% | Decrease in AP (Rattus norvegicus [17]): 32% | Decrease in blood pressure (Rattus norvegicus [18]): 60% | Decrease in AP (Rattus norvegicus [19]): 34% | inhibition in vivo at 100 mg/kg (Cavia porcellus [20]): 100% | Decrease in blood pressure (Rattus norvegicus [21]): 40% | inhibition in vivo at 100 mg/kg (Cavia porcellus [22]): 100% | Increase (Rattus norvegicus [23]): 11% | Decrease in CR (Rattus norvegicus [24]): 8% | Decrease in AP (Rattus norvegicus [25]): 35%

Source: ChEMBL document CHEMBL1123757, “Selective thromboxane synthetase inhibitors and antihypertensive agents. New derivatives of 4-hydrazino-5H-pyridazino[4,5-b]indole, 4-hydrazinopyridazino[4,5-a]indole, and related compounds” (J Med Chem, 1987)
